Assay outcomes (PubChem)
Compounds with a hit are over-represented: about 2.6% of the library has one in this group of screens.
ASAP1 GAP inh: blocks human ASAP1-stimulated Arf1 GTP hydrolysis. inhibition, % at 16.5 µM. GDP FP detection. Q9ULH1. 360,000 compounds, 0.19% hits; in the data active means inhibition above about 25%
Target sequence (Q9ULH1 325-724 limits assumed): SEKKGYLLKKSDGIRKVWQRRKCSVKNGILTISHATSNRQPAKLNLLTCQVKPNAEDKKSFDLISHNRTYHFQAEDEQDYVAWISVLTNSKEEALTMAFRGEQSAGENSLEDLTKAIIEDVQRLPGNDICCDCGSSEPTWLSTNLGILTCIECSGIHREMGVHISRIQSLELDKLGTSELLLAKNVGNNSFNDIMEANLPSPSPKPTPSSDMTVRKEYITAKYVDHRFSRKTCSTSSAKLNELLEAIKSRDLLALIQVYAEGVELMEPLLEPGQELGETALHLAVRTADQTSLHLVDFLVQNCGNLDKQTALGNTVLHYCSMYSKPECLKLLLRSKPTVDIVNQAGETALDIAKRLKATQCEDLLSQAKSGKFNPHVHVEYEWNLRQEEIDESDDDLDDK
esBAF inh: inhibitors of esBAF chromatin remodeling in mouse ES cells; Bmi1-luciferase knock-in reporter, 24 h; 100% = twice the neutral-well signal; reporter increase, % at 12.5 µM; 350,000 compounds, 2% hits; AID 602393; in the data active means activation above about 40%;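 further: a rise in the Bmi1 reporter signal indicates esBAF inhibition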
SMARCA2 activ: SMARCA2 function activation, primary screen; 370,000 compounds, 1% hits; activation, % at 9.1 µM; MG213 cells, MMTV-luciferase reporter, dexamethasone, overnight; in the data active means activation above about 7.8%
ARFGAP1 inh: rat ARFGAP1 inhibition; Q62848; Arfgap1-stimulated ARF1 GTP hydrolysis, GDP FP detection; inhibition, % at 16.5 µM; 360,000 compounds, 0.26% hits; AID 651572;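 active means inhibition above a per-plate limit, mean inhibition of low control wells plus 3 SD, cut at about 25% in these data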
Target sequence (Q62848 1-136 limits assumed): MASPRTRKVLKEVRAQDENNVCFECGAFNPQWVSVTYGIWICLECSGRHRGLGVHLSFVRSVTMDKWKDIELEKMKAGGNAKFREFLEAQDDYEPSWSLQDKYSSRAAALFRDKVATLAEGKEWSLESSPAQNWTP
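Material: truncated rat Arfgap1 GAP domain; Incubation: compound-enzyme preincubation 20 min, reaction 120 min, detection 60 min, 25 °C; Read-out: percent inhibition of Arfgap1-stimulated GTP hydrolysis; Technique: FP, GDP Alexa 633 tracer displaced from anti-GDP antibody, 620/688 nm; Controls: No-Arfgap1 wells (100%) versus DMSO full-reaction wells (0%); Replication: single well per compound.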
A number is an active result; – = inactive; · = no result shown; ! = a repeat was not active.

SMILES | ASAP1 GAP inh | esBAF inh | SMARCA2 activ | ARFGAP1 inh
O=C1c2cccnc2C(=O)N1CO | – | – | – | –
C=CCn1c(CC(=O)OC)csc1=Nc1ccc(C(C)=O)cc1 | – | 54.9 | – | –
Cn1ccc2cc(OCc3ccccc3)ccc21 | – | 49 | – | –
Cc1cc(OCC(=O)NC(C)(C)C)ccc1Cl | – | 61.6 | – | –
CC(C)C(=O)Nc1nc(-c2ccc3c(c2)CCN3C(=O)C2CC2)cs1 | – | – | – | –
Cc1ccc(Sc2cc(C(=O)NCCN(C)C)c3ccccc3n2)cc1 | – | – | – | –
CCCCOC(=O)N/N=C/C=C/c1ccccc1 | – | 51 | – | –
C[C@H](CO)N1C[C@H](C)[C@H](CN(C)S(=O)(=O)c2ccccc2)OCCCC[C@H](C)Oc2ccc(NC(=O)c3ccccc3)cc2C1=O | · | – | · | ·
Cn1cccc1-c1nc2ccc(NC(=O)c3cccs3)cc2[nH]1 | – | 64 | – | –
CCCC(=O)Nc1ccc(NC(=O)c2cc3ccccc3o2)c(OC)c1 | – | 53 | – | –
Cc1ccc(CSc2nnc(-c3cccnc3)o2)cc1 | · | – | · | ·
COc1ccc2c(C)nc(Nc3nc(C)c(C)c(=O)[nH]3)nc2c1 | – | 176 | – | –
Cc1ccc(C)c(NC(=O)c2ccc3ccccc3n2)c1 | – | – | – | –
C[C@H](CO)N1C[C@H](C)[C@@H](CN(C)Cc2cccc(F)c2)Oc2cc(-c3ccccc3)ccc2S1(=O)=O | · | – | · | ·
COc1ccc(Cc2c(-c3ccccc3)nc3ccc(Br)cn23)c(C)c1 | – | 61.1 | – | –
CCOC(=O)c1c(C)[nH]c(C)c1C(=O)CSc1nnnn1-c1ccccc1 | – | – | – | –
C[C@H]1CN([C@@H](C)CO)S(=O)(=O)c2ccc(/C=C/c3ccccc3)cc2O[C@H]1CN(C)Cc1cncnc1 | · | – | · | ·
CC1=NN(c2ccccc2)C(=O)/C1=C\c1ccc(Oc2ccc([N+](=O)[O-])cc2[N+](=O)[O-])cc1 | – | – | – | 24.7
C[C@H](CO)N1C[C@H](C)[C@@H](CN(C)Cc2ccc(C(=O)O)cc2)Oc2c(NC(=O)c3cnccn3)cccc2C1=O | · | – | · | ·
CCOC(=O)c1sc(NC(=O)Nc2ccc(F)cc2)nc1C | – | · | – | –
Cc1ccc(C(=O)c2cc3ccccc3o2)cc1[N+](=O)[O-] | – | 67 | – | –
CNC[C@@H]1Oc2c(NC(=O)Nc3ccc(OC)cc3)cccc2C(=O)N([C@H](C)CO)C[C@@H]1C | · | – | · | ·
NC(=O)c1ccsc1NC(=O)CSc1ccccc1F | – | 75 | – | –
Nc1[nH]ncc1N=Nc1ccc(Cl)cc1 | – | 47.3 | – | –
CC(C)c1ccc(Nc2ncc3c(n2)CCN(C(=O)Nc2ccc(F)c(Cl)c2)C3)cc1 | – | 56 | – | –
SMILES | ASAP1 GAP inh | esBAF inh | SMARCA2 activ | ARFGAP1 inh
C[C@@H]1CN([C@@H](C)CO)C(=O)c2cc(-c3ccccc3)cnc2O[C@@H]1CN(C)C(=O)Nc1ccccc1 | · | – | · | ·
Cc1ccc(C(=O)Nc2cccnc2)cc1C | – | 46.2 | – | –
C[C@H](CO)N1C[C@H](C)[C@H](CN(C)C(=O)Cc2ccncc2)Oc2ncc(C3=CCCC3)cc2C1=O | · | – | · | ·
COc1cccc(C(=O)Nc2ccc3ccccc3c2)c1 | – | – | – | –
CN1[C@@H]2c3ccc(C4=CCCCC4)c(=O)n3C[C@H]1[C@H](CO)[C@H]2C(=O)NCCc1ccccc1 | · | – | · | ·
COc1ccc(OC)c(Nc2ncnc3sccc23)c1 | – | – | – | –
CC(Sc1nnc(-c2cccnc2)n1-c1ccccc1F)C(=O)N1CCCc2ccccc21 (configuration not stated) | – | · | 7.9 | –
COc1cc(O)c(C(=O)/C=C/c2ccccc2)c(OC)c1 | – | 53 | – | –
Cc1oc(-c2ccc(-c3ccccc3)cc2)nc1CN(CCO)C(C)C | – | 60 | – | –
COc1ccc(CNC(=O)Cn2cccc2C(=O)c2ccccc2C)cc1 | – | 47.2 | – | –
O=C(Nc1ccc(N2CCCC2)c(Cl)c1)c1cccnc1 | – | 48.7 | – | –
CCOc1cccc(-c2cnc3cccnn23)c1 | – | 61.3 | – | –
Cc1ccc(NC(=S)c2ccc3ccccc3n2)c(C)c1 | – | 53.0 | – | –
COc1cccc(NC(=O)Nc2ccc3c(c2)OCO3)c1 | – | 61 | – | –
O=C(Cc1ccncc1)NCC[C@@H]1CC[C@@H](NC(=O)Nc2ccc(F)cc2)[C@H](CO)O1 | · | – | · | ·
Cc1cc(C(=O)C(C)Sc2cccc[n+]2[O-])c(C)n1-c1ccc(Cl)cc1 (configuration not stated) | – | 61.9 | – | –
CCc1noc(C)c1C(=O)Nc1nc2ccc(F)cc2s1 | – | · | – | –
O=C(Nc1nnc(Cc2ccccc2)s1)c1ccco1 | – | 46 | – | –
CC(NC(=O)CSc1n[nH]c(N)n1)c1ccccc1 (configuration not stated) | – | – | – | –
CCN(CC)C(=O)c1cc2c(=O)c3cc(Cl)ccc3oc2nc1C | – | 45 | – | –
CO[C@H]1CN(C)C(=O)c2cc(NC(=O)c3ccccc3F)ccc2OC[C@@H](C)N(CC2CC2)C[C@@H]1C | · | – | · | ·
CC(C)(C)Nc1nc(-c2ccc3c(c2)CCN3C(=O)C2CC2)cs1 | – | 94.6 | – | –
Cn1ccsc1=NC(=O)c1ccc(S(=O)(=O)C(F)F)cc1 | – | 58 | – | –
CCc1ccc(NC(=O)c2onc(C)c2Cl)cc1 | – | 54 | – | –
COc1ccc2cc(C(=O)c3ccccc3)c(=O)oc2c1 | – | 66 | – | –
SMILES | ASAP1 GAP inh | esBAF inh | SMARCA2 activ | ARFGAP1 inh
Cc1ccc(NC(=O)c2nnn(CC(=O)Nc3ccc4c(c3)OCO4)c2N)cc1C | – | – | – | –
CC(C)NC(=O)Nc1ccc2c(c1)CC(=O)N([C@H](C)CO)C[C@H](C)[C@@H](CN(C)S(=O)(=O)c1cn(C)cn1)O2 | · | – | · | ·
COc1ccc(C(=O)Nc2nc3ccccc3s2)cc1OC | – | 78 | – | –
Cc1ccc(S(=O)(=O)n2nc(-c3ccco3)nc2SCc2ccccc2)cc1 | – | 48 | – | –
COc1ccc(NC(=O)c2c(Cl)n(C)c3ccccc23)cc1 | – | 59 | – | –
CCCc1cc(C(=O)Nc2ccc(C(C)=O)cc2)no1 | – | – | – | –
CN(C)CCCNC(=O)C[C@H]1CC[C@H]2[C@@H](COc3ccc(NC(=O)c4ccccc4F)cc3C(=O)N2C)O1 | · | – | · | ·
CCOc1ccc(N/C=C/C(=O)c2ccc(OC)cc2)c([N+](=O)[O-])c1 | – | 73 | – | –
Cc1ccc(S(=O)(=O)Nc2cccc3c2O[C@@H](CN(C)C(=O)Nc2ccc4c(c2)OCO4)[C@H](C)CN([C@@H](C)CO)C3=O)cc1 | – | 60! | – | –
O=c1cc(-c2ccncc2)oc2ccccc12 | – | – | – | –
CCN(CC)CCNC(=O)c1cc2c(-c3ccc(Cl)cc3)nn(C)c2s1 | – | – | 11 | –
Cc1ccc(C(=O)CCC2CCCCC2=O)cc1 (configuration not stated) | – | 45.3 | – | –
CN(C)CCNC(=O)c1cccc2[nH]c(-c3ccncc3)nc12 | – | · | – | –
O=C(N[C@@H]1CC[C@@H](CCn2cc(-c3ccccn3)nn2)O[C@@H]1CO)c1ccncc1 | · | – | · | ·
